An excerpt weighted towards active compounds, which were near 2.5% of everything screened.
TbMetRS inhib: T. brucei MetRS inhibitors, primary screen, biochemical, luminescence. methionyl-tRNA synthetase (Trypanosoma brucei brucei). purified T. brucei MetRS, ATP depletion, Kinase-Glo luminescence. inhibition, % at 11.9 µM. 360,000 compounds, 0.4% hits. AID 624268, 2012;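 active means inhibition above a per-plate cutoff of the control wells' mean inhibition plus 3 SD, cut at about 5.5% in these data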;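 further: 0% = DMSO wells median and 100% = median of wells with control inhibitor compound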
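technique = Kinase-Glo luminescence, ATP depletion format | system = purified MetRS (methionyl-tRNA synthetase) enzyme from Trypanosoma brucei | timing = 15 min preincubation, 2 h reaction, all 25 °C | evaluation = percent inhibition versus plate control medians | dosing = single dose, 11.9 µM final nominal, 0.9% final DMSO | also added = substrates ATP, L-methionine and bulk Escherichia coli tRNA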
MC4R barr agon: MC4R agonists recruiting beta-arrestin, primary screen, cell-based, luminescence, agonist arm of biased-ligand search | U2OS MC4R beta-arrestin complementation; percent of melanotan II response, DMSO zero | Melanocortin receptor 4 (Homo sapiens), P32245 | activation, % at 8.9 µM | 360,000 compounds, 0.98% hits;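 active means activation above a per-plate cutoff, the mean activation of sample wells on that plate plus 3 SD, cut at about 8% in these data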
Target sequence (P32245 whole entry, looked up): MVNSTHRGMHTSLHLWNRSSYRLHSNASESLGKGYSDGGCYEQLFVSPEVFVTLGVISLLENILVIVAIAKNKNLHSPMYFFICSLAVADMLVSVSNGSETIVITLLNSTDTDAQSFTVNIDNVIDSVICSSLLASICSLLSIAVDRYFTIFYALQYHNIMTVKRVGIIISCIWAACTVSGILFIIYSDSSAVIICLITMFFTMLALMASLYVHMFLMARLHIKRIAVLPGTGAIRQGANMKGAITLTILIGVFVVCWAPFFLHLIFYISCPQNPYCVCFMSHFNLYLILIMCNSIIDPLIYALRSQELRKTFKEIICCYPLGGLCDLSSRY
A1 inh: caspase 3/7 activation in MEF A1-2A-BIM cells, primary screen, A1 inhibitor project, cell-based, luminescence, HTS; Caspase-Glo 3/7 luminescence, 3 h; percent of clofoctol response, vehicle zero; caspase activation, % (test concentration not listed); 330,000 compounds, 0.066% hits; AID 2462, 2010;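 active means over half of replicate activation scores above 10%, or exactly half above 10 with the replicate mean above 10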
NALP1 inh: NALP1 inflammasome inhibitors in reconstituted yeast, colorimetric, S. cerevisiae, triplicate retest | 280,000 compounds, 0.61% hits | S. cerevisiae NALP1/ASC/caspase-1 growth, X-gal OD620, 72 h | inhibition, % at 10 µM; in the data active means inhibition mostly above about 24%, no sharp cut-off; inactive means mostly below about 32%
MC4R antag cAMP: MC4R antagonists of cAMP signaling, primary screen, cell-based, TR-FRET, antagonist arm of biased-ligand search. Melanocortin receptor 4 (Homo sapiens), P32245. MC4R-expressing cells, MTII-stimulated cAMP, LANCE TR-FRET. inhibition, % at 6.5 µM. 360,000 compounds, 0.48% hits;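 active means inhibition above its plate's cutoff, the mean of tested wells on that plate plus 3 SD, cut at about 29% in these data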;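 further: 0% = Melanotan II alone and 100% = Melanotan II plus saturating MCL0020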
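Assay system: U2OS cells stably expressing human melanocortin 4 receptor (MC4R) / Dosing: 6.5 µM / Timing: compound 30 min, challenge 1 h, detection 1 h / Measured by: Eu-cAMP/anti-cAMP TR-FRET, emission 671 nm / Replicates: singlicate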
NALP3 yeast inh: NALP3 inflammasome inhibitors in reconstituted yeast, primary screen, luminescence, uHTS | Yeast reconstituted NLRP3/ASC/caspase-1, beta-gal luminescence, 24 h | 330,000 compounds, 0.39% hits | inhibition, % at 10 µM;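 active means inhibition of 50% or more; inactive means inhibition below 50%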;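 further: plate controls were induced DMSO wells for no effect and uninduced yeast grown without galactose for full effect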
Numbers without * were called inactive; . = not tested or not shown; ! = not active in a repeat.

SMILES | TbMetRS inhib | MC4R barr agon | A1 inh | NALP1 inh | MC4R antag cAMP | NALP3 yeast inh
C=CCSC(=S)NC1CCS(=O)(=O)C1 (centres undefined) | 0 | -2 | 0 | 82* | -2 | 25
CCN1C(=O)/C(=C/N(C(C)=O)c2ccccc2)N(c2ccccc2)C1=S | -2 | -2 | 0 | 13 | 13 | 46
CCCCc1c(-c2ccc(F)cc2)ncn1CCc1ccccc1OC | -1 | . | . | . | . | .
COCCCN1C(=O)C(=O)/C(=C(/O)c2ccc(OC)cc2)C12C(=O)N(C)c1ccccc12 (centres undefined) | 1 | -1 | 0 | 39* | 10 | 12
O=S(=O)(Nc1ccc(S(=O)(=O)Nc2ccccc2)cc1)c1ccccc1 | -1 | -1 | 0 | -2 | 1 | -6
Cc1nc(NC(=O)c2ccco2)sc1-c1csc(Nc2ccc(Cl)cc2Cl)n1 | 0 | 8.5* | -3 | -4 | 27 | 22
Cc1cccc(C)c1NC(=O)CN1C(=O)S/C(=C\c2cccn2C)C1=O | 0 | 0 | 0 | 40* | 13 | 8
COc1ccc(-c2cc(-c3ccc(OC)cc3)c(C#N)c(SC)n2)cc1 | 0 | -3 | 0 | 22 | 4 | 3
COc1cc(/C=N/NC(=O)CSc2cc(C)c(Br)cc2C)ccc1O | 0 | 1 | 1 | 6 | -7 | -2
CC(=O)Nc1cc(-c2ccc(S(C)(=O)=O)cc2)cn2c(-c3ccc(F)cc3)cnc12 | 0 | 2 | . | . | 10 | .
CCOc1cc(C2c3c(oc4ccccc4c3=O)C(=O)N2c2nccs2)ccc1O (centres undefined) | 0 | 9.5* | 0 | . | -4 | -1
O=C(CSc1ccccn1)Nc1cccc(NC(=O)CSc2ccccn2)n1 | -1 | 9.1* | 0 | -4 | -1 | 9
CCCCCCc1cc2cc(S(=O)(=O)c3ccc(F)c(Cl)c3)c(=O)oc2cc1O | 0 | 8.8* | 0 | 13 | 4 | 5
Cc1noc(C)c1COc1ccc(C(=O)OC(C)C(=O)Nc2ccc(N3CCOCC3)cc2)cc1 (centres undefined) | -1 | -2 | 5.8* | 3 | -2 | -3
Cc1cccc(C)c1NC(=O)C1(C)CCC(=O)N1CCc1c[nH]c2ccccc12 (centres undefined) | 1 | . | . | . | . | .
COc1ccc(OC)c(CCNC(=O)CC2(CC3=NS(=O)(=O)c4ccccc4N3)CCCC2)c1 | -1 | 1 | 0 | 35 | 7 | 0
O=c1sc(Nc2ccccc2)nc2ccsc12 | 0 | 0 | -2 | 70* | 13 | 49
COc1ccc(NC(=O)C[C@H]2C(=O)N(C3CCCCC3)C[C@@H]2c2ccc(OC)cc2)cc1 | -1 | 1 | . | . | -6 | .
O=C(CBr)c1ccc([N+](=O)[O-])c(CS(=O)(=O)c2ccc(Cl)cc2)c1 | 0 | -3 | 0 | 21 | 34* | -2
CC(C)NC(=O)NC(=O)CSc1nnc(COc2ccccc2F)n1C(C)C1CC2CCC1C2 (centres undefined) | 0 | 9.5* | . | 15 | 21 | 7
O=C(N/N=C/c1ccc(O)c(O)c1O)/C(=C/c1ccc([N+](=O)[O-])cc1)NC(=O)c1ccccc1 | 12* | -2 | 0 | 9 | 1 | 3
Cc1cc(NC2CCCCC2)nc(NCc2ccccc2)n1 | 2 | 1 | 0 | 62* | 11 | 29
Cc1cc(NC(=O)CSc2nc3ccccc3c(=O)n2Cc2ccccc2)no1 | 1 | 8.5* | 0 | 1 | 5 | -5
CC(C)(C)c1ccc(C(=S)N2CCN(c3ccccc3)CC2)cc1 | 1 | 9.0* | 0 | 3 | 10 | 17
O=C(Nc1ccc2c(c1)OCO2)c1ccc2sc([C@H]3C[C@H](O)[C@@H](CO)O3)nc2c1 | 0 | -1 | . | . | 2 | .
SMILES | TbMetRS inhib | MC4R barr agon | A1 inh | NALP1 inh | MC4R antag cAMP | NALP3 yeast inh
Cc1ccccc1Nc1nc(N)nc(COC(=O)c2ccc([N+](=O)[O-])o2)n1 | 0 | 0 | 0 | . | 1 | 1
CCC1CCCCN1C(=O)CSc1nnc(CNC(=O)c2c(F)cccc2Cl)o1 (centres undefined) | 0 | -1 | -1 | -20 | -3 | 6
CCN(CC)S(=O)(=O)c1ccc(N2CC(C(=O)NCCc3c[nH]c4ccccc34)CC2=O)cc1 (centres undefined) | 0 | -2 | . | . | 2 | 9
C#CCN(C[C@@H](CC(C)C)NC(=O)OC(C)(C)C)S(=O)(=O)c1ccc(Br)cc1F | -1 | 7 | . | . | 12 | .
COc1ccccc1N(C)S(=O)(=O)c1ccc(C(=O)OCC(=O)N(C(C)C)C(C)C)cc1 | -1 | -1 | 0 | 26* | -4 | 7
Cc1ccc2oc(=O)c3cnn(CC(=O)N(CCN(C)C)Cc4ccco4)c3c2c1 | 0 | 0 | 1 | 41* | 1 | 18
COCCn1c(-c2ccc(-c3ccc([N+](=O)[O-])cc3Br)o2)nc2c1c(=O)[nH]c(=O)n2CC(C)C | 0 | -2 | 0 | 22* | 5 | 10
CCOC(=O)c1[nH]c(C)c(CCC(=O)O)c1C | 0 | 0 | 0 | 41*! | 4 | 11
CCCn1c(=O)c(C(=O)Nc2ncccc2C)c(O)c2ccccc21 | 0 | -2 | 0 | 33* | 13 | 10
NC(=O)C(CC(=O)O)NC(=O)[C@@H]1CCCNc2c(I)cc([N+](=O)[O-])cc2C(=O)N[C@@H](CO)C(=O)N[C@@H](Cc2ccc(O)cc2)C(=O)N1 (some centres undefined) | 41* | -1 | 0 | 25 | 1 | 7
O=C(CSc1nnc(-c2cccc(Br)c2)o1)N1CCNC1=O | 0 | 0 | -2 | . | 2 | 7
Cc1cc(C)c(S(=O)(=O)NCc2ccncc2)c(C)c1 | 0 | -1 | -1 | 39* | 4 | 17
COc1ccc(CC(=O)n2nc(-c3ccccc3)nc2NCc2ccco2)cc1 | 0 | 0 | 0 | -6 | 9 | 9
CCc1nc2c(OCc3ccc(C(=O)N(C)C)cc3)cccn2c1N(C)C(=O)Nc1ccccc1OC | 0 | 0 | . | . | 5 | .
COc1ccccc1NS(=O)(=O)CC12CCC(CC1=O)C2(C)C (centres undefined) | 0 | 1 | 0 | 42* | 4 | 1
Cc1ccc(-c2nnc(N(C)C(=O)c3cccnc3)s2)cn1 | -1 | 1 | -1 | -8 | 1 | 6
Oc1ccc(/C=N/Nc2nc(-c3ccc(Cl)cc3)cc(C(F)(F)F)n2)cc1 | 0 | 14* | 1 | 26 | 6 | 7
Cc1ccc(S(=O)(=O)c2nc(S(=O)(=O)c3ccc(C)cc3)c(N3CCN(CCO)CC3)s2)cc1 | 0 | -1 | 1 | -4 | 0 | 8
